In ChEMBL document CHEMBL4699636, “Novel 2,7-Diazaspiro[4,4]nonane Derivatives to Inhibit Mouse and Human Osteoclast Activities and Prevent Bone Loss in Ovariectomized Mice without Affecting Bone Formation” (J Med Chem, 2020):
One block for each compound: values may come before it. Calls of active or inactive are those of the source. The rule behind the calls is not given here.

What was measured:
[1] = Toxicity in mouse peripheral blood cell-derived osteoclasts assessed as reduction in osteoclasts number at 5-10 uM incubated for 48 hrs by TRAP-staining based assay; type: tissue-based; details: osteoclast, in the assay text read “bone marrow-derived” for “peripheral blood cell-derived”
Summary of the method: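 Osteoclasts were derived from bone marrow of 4–8-week-old C57BL/6J mice, first with M-CSF 100 ng/mL for 48 h, then with M-CSF 30 ng/mL plus RANKL 100 ng/mL. At day 3 of differentiation they were detached with Accutase and seeded on calcium phosphate-coated wells. Next day, compound was added in 0.5% DMSO (8 wells/condition) for 48 h. Four wells were TRAP-stained (pH 5, tartrate, 1.5 h, 37 °C) and osteoclasts counted from images.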

[2] = target: T1, Dedicator of cytokinesis protein 5 (Homo sapiens, UniProt Q9H7D0); assay: Inhibition of C-terminal 6-histidine tagged human DOCK5 (1212 to 1642 residues) expressed in Escherichia coli assessed as reduction in nucleotide exchange efficiency at 20 to 60 uM by N-methylanthraniloyl-GDP fluorescence based nucleotide exchange assay; details: dose microM 20-60
T1 sequence (Q9H7D0 whole entry, the tested form may be a part): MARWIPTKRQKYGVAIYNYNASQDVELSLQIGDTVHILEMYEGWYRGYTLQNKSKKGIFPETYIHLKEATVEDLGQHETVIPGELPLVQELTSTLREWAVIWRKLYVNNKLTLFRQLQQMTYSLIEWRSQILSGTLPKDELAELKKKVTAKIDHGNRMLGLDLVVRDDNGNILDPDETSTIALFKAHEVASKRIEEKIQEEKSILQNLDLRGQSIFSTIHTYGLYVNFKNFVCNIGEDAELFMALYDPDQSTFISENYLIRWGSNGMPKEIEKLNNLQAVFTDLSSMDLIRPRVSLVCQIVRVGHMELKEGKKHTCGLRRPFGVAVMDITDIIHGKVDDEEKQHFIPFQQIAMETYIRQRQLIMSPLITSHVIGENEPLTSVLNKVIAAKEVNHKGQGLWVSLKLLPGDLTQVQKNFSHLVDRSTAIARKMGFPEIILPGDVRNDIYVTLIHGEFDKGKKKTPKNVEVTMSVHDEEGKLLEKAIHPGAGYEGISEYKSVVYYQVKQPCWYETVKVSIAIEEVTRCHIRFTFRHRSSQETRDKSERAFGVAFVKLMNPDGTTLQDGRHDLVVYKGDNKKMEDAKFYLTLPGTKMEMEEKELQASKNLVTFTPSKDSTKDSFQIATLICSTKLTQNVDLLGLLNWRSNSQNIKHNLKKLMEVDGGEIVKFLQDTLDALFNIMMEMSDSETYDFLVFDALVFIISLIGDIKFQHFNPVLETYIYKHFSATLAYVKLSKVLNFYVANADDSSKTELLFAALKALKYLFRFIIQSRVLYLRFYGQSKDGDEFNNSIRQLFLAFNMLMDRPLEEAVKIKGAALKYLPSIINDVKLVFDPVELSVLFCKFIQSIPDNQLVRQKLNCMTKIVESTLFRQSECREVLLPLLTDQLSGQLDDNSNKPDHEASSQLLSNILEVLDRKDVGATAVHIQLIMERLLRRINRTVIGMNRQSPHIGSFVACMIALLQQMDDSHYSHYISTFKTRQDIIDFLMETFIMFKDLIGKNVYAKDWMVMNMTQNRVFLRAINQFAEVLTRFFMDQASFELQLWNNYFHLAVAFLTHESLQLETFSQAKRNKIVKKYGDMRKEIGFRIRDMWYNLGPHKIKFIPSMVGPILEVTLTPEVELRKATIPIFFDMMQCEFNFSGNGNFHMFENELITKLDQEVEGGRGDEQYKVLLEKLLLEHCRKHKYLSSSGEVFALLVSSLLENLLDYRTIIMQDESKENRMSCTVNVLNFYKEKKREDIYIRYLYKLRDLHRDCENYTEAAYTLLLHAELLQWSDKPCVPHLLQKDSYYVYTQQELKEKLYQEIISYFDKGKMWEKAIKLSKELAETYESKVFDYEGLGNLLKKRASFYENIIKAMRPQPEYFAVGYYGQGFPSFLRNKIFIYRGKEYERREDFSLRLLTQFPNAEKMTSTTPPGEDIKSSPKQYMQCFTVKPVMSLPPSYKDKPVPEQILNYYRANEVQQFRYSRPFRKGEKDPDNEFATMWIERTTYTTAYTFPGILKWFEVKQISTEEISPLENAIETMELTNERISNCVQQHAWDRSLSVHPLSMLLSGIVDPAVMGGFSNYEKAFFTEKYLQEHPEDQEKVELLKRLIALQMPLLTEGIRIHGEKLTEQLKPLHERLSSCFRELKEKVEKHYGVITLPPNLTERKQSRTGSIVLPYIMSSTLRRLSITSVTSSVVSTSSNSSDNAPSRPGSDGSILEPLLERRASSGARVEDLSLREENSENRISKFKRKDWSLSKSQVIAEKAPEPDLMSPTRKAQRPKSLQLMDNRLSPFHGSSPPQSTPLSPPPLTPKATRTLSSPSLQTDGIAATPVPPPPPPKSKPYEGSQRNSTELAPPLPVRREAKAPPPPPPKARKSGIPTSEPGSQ
Summary of the method: (§1)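 Mant-GDP-loaded His-tagged human RAC1 at 2.0 µM with 100 nM DOCK5 (residues 1212-1642) or TRIOGEF1 (R1232-T1550), both E. coli-expressed. Buffer: 50 mM Tris pH 8, 300 mM NaCl, 2 mM MgCl2, 1 mM DTT, 1% DMSO, 25 °C. Reaction started with 100 µM GTP. Fluorescence decay read at ex 360/em 440 nm, kobs by single-exponential fit, compound at 0, 20 or 60 µM, duplicates, as % of activity.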

Osteoclast [3] = assay: Inhibition of resorption activity of mouse peripheral blood cell-derived osteoclasts at 5-10 uM incubated for 48 hrs by Kossa-staining based assay; type: functional, tissue-based; details: dose microM 5-10, time 48.0 hrs, in the assay text read “bone marrow-derived” for “peripheral blood cell-derived”
Summary of the method: (§2)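 Osteoclasts from C57BL/6J mouse bone marrow, M-CSF then M-CSF 30 ng/mL plus RANKL 100 ng/mL. Day-3 cells reseeded on calcium phosphate-coated wells, compound added next day in 0.5% DMSO for 48 h, 8 wells per condition. 4 wells TRAP-stained for osteoclast counts, 4 von Kossa-stained for resorbed area. Activity expressed as resorption normalized to osteoclast number.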

[4] = tested on: Osteoclast (Homo sapiens); assay: Inhibition of resorption activity of human peripheral blood cell-derived osteoclasts at 1-20 uM incubated for 48 hrs by Kossa-staining based assay; details: dose microM 1-20, time 48.0 hrs
[5] = target: Triple functional domain protein (Homo sapiens) (UniProt O75962); assay: Inhibition of C-terminal 6-histidine tagged human TRIOGEF1 (R1232 to T1550 residues) expressed in Escherichia coli assessed as reduction in nucleotide exchange efficiency at 20 to 60 uM by N-methylanthraniloyl-GDP fluorescence based nucleotide exchange assay; details: dose microM 20-60; summary of the method: as §1
[6] = tested on: Osteoclast (Homo sapiens); assay: Toxicity in human peripheral blood cell-derived osteoclasts assessed as reduction in osteoclasts number at 20 uM incubated for 48 hrs by TRAP-staining based assay
[7] = target: Dedicator of cytokinesis protein 5 (Mus musculus) (UniProt B2RY04); assay: Inhibition of DOCK5 in mouse osteoclasts assessed as induction of podosome belt organization defects at 100 uM incubated for 4 hrs by immunofluorescence based assay; details: Osteoclast
Chain of Dedicator of cytokinesis protein 5 (Mus musculus) (B2RY04 whole entry, the tested form may be a part): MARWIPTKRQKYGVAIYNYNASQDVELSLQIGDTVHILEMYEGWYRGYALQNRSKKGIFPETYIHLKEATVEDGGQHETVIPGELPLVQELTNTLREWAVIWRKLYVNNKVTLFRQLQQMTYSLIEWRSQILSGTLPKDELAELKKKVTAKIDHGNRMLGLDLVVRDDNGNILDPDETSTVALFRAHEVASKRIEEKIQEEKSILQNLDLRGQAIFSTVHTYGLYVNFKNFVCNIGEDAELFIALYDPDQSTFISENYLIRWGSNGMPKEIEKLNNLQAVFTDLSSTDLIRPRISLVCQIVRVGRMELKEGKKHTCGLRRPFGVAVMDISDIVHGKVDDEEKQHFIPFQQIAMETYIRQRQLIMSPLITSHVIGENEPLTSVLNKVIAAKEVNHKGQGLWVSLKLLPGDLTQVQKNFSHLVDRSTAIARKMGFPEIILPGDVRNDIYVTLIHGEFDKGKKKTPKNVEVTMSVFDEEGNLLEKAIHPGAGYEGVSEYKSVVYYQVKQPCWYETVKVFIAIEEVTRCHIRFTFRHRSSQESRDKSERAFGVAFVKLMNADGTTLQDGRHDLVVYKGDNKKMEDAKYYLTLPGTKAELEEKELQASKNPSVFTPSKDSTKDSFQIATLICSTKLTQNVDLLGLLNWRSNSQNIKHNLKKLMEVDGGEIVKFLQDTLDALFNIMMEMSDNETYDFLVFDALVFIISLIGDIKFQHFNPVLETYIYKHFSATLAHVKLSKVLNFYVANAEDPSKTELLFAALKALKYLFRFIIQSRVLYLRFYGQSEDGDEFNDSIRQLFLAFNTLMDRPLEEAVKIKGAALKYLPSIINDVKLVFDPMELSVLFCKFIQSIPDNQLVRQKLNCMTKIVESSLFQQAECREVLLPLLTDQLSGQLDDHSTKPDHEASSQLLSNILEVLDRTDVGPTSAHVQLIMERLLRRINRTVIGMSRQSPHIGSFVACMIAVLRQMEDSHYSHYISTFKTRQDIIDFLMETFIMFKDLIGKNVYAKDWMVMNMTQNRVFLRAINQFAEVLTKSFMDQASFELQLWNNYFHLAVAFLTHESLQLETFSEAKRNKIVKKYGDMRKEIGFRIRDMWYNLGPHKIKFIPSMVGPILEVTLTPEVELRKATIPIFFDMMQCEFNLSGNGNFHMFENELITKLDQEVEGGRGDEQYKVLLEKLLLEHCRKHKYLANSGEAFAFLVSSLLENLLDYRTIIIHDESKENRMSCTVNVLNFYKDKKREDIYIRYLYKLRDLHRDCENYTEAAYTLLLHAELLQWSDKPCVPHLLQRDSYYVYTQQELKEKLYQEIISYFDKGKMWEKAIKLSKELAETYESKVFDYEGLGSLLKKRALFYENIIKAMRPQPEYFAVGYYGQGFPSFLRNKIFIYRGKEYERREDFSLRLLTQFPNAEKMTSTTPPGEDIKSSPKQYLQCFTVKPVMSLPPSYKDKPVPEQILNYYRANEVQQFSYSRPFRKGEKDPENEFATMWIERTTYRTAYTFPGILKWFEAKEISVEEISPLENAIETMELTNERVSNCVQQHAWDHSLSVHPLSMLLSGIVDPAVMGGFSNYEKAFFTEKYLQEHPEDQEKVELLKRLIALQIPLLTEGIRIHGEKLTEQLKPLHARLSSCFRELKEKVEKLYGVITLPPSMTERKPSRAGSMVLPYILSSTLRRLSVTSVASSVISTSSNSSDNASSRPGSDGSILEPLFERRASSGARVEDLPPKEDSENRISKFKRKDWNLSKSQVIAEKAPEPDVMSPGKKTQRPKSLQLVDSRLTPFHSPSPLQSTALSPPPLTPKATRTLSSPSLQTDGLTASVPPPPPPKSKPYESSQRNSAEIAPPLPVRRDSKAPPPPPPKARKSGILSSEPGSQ
Summary of the method: (§3)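 Mouse bone-marrow osteoclasts, differentiated with M-CSF and RANKL on coverslips. Compound added to 100 µM final, 0.5% DMSO, for 4 h. Cells fixed directly, or after medium change and overnight recovery, then stained for vinculin and actin (phalloidin) and viewed by widefield microscopy for podosome belt organization.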

[8] = target: Dedicator of cytokinesis protein 5 (Mus musculus) (UniProt B2RY04); assay: Inhibition of N-terminal GFP tagged mouse DOCK5 expressed in HEK293T cells assessed as reduction in exchange activity at 100 uM incubated for 1 hr by Western blot analysis based Rac-GTP pull-down assay; type: cell-based
Summary of the method: (§4)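 HEK293T cells transiently expressing GFP-tagged DOCK5 DHR2 exchange domain (mouse, or human residues 1212-1642). Treated 1 h with compound in 1% DMSO, then lysed. Rac-GTP pulled down with GST-PakCRIB beads, 45 min at 4 °C, and detected by western blot. Band intensity normalized to lysate protein. Single dose 100 µM; dose-response in 1.5x steps for IC50.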

[9] = target: T1, Dedicator of cytokinesis protein 5; assay: Inhibition of N-terminal GFP tagged human DOCK5 (1212-1642 residues) expressed in HEK293T cells assessed as reduction in exchange activity incubated for 1 hr by Western blot analysis based Rac-GTP pull-down assay; type: cell-based; summary of the method: as §4
Osteoclast [10] = assay: Inhibition of resorption activity of mouse peripheral blood cell-derived osteoclasts at 8 uM incubated for 48 hrs by Kossa-staining based assay; type: functional, tissue-based; details: in the assay text read “bone marrow-derived” for “peripheral blood cell-derived”; summary of the method: as §2
[11] = target: Dedicator of cytokinesis protein 5 (Mus musculus) (UniProt B2RY04); assay: Inhibition of DOCK5 in mouse osteoclasts assessed as induction of podosome belt organization defects at 100 uM incubated for 4 hrs followed by compound wash out by overnight recovery by immunofluorescence based assay; type: tissue-based; details: Osteoclast; summary of the method: as §3
Mus musculus [12] = assay: Antiosteoporotic activity in C57BL6/J mouse model of OVX-induced bone loss assessed as serum CTX-1 level […] at 100 ug/kg, sc QD for 4 weeks (165.38 +/- 54.93 %); type: functional; details: dose 100 µg/kg
Mus musculus [13] = assay: Antiosteoporotic activity in C57BL6/J mouse model of OVX-induced bone loss assessed as cortical thickness level in tibial diaphysis at 100 ug/kg, sc QD for 4 weeks by microCT analysis (179.27 +/- 7.57 um); type: functional; details: dose 100 µg/kg
Mus musculus [14] = assay: Antiosteoporotic activity in C57BL6/J mouse model of OVX-induced bone loss assessed as trabecular bone volume per tissue volume level in tibial metaphysis at 100 ug/kg, sc QD for 4 weeks by microCT analysis (17.49 +/- 2.91 %); type: functional; details: dose 100 µg/kg
[15] = Toxicity in C57BL6/J mouse model of OVX-induced bone loss assessed as effect on bone formation by measuring number of osteoblasts per bone surface level in femoral metaphysis at 100 ug/kg, sc QD for 4 weeks by histomorphometry (4.55 +/ 2.53 /mm); type: organism-based; details: in vivo, 0.1 mg/kg, 672 h, dose 100 µg/kg
Mus musculus [16] = assay: Antiosteoporotic activity in C57BL6/J mouse model of OVX-induced bone loss assessed as degree of anisotropy (range 0-1) level in tibial metaphysis at 100 ug/kg, sc QD for 4 weeks by microCT analysis (0.53 +/- 0.07); type: functional; details: dose 100 µg/kg
Mus musculus [17] = assay: Antiosteoporotic activity in C57BL6/J mouse model of OVX-induced bone loss assessed as trabecular pattern factor level in tibial metaphysis at 100 ug/kg, sc QD for 4 weeks by microCT analysis (17.17 +/- 3.41 […]); type: functional; details: dose 100 µg/kg
[18] = Toxicity in C57BL6/J mouse model of OVX-induced bone loss assessed as effect on bone formation by measuring mineralizing mineral apposition rate level in femoral metaphysis at 100 ug/kg, sc QD for 4 weeks by histomorphometry (1.62 +/ 0.21 um/d (lcm)); type: organism-based; details: in vivo, 0.1 mg/kg, 672 h, dose 100 µg/kg
[19] = Toxicity in C57BL6/J mouse model of OVX-induced bone loss assessed as effect on bone formation by measuring osteoblast surface per trabecular bone surface level in femoral metaphysis at 100 ug/kg, sc QD for 4 weeks by histomorphometry (5.03 +/ 2.92 %); type: organism-based; details: in vivo, 0.1 mg/kg, 672 h, dose 100 µg/kg
Mus musculus [20] = assay: Antiosteoporotic activity in C57BL6/J mouse model of OVX-induced bone loss assessed as structure model index level in tibial metaphysis at 100 ug/kg, sc QD for 4 weeks by microCT analysis (1.92 +/- 0.19); type: functional; details: dose 100 µg/kg
Mus musculus [21] = assay: Antiosteoporotic activity in C57BL6/J mouse model of OVX-induced bone loss assessed as trabecular separation level in femoral metaphysis at 100 ug/kg, sc QD for 4 weeks by histomorphometry (319.80 +/- 106.52 um); type: functional; details: dose 100 µg/kg
Mus musculus [22] = assay: Antiosteoporotic activity in C57BL6/J mouse model of OVX-induced bone loss assessed as trabecular thickness level in femoral metaphysis at 100 ug/kg, sc QD for 4 weeks by histomorphometry (39.96 +/- 5.42 um); type: functional; details: dose 100 µg/kg
Mus musculus [23] = assay: Antiosteoporotic activity in C57BL6/J mouse model of OVX-induced bone loss assessed as trabecular bone volume per tissue volume level in femoral metaphysis at 100 ug/kg, sc QD for 4 weeks by histomorphometry (11.67 +/- 2.37%); type: functional; details: dose 100 µg/kg
Mus musculus [24] = assay: Antiosteoporotic activity in C57BL6/J mouse model of OVX-induced bone loss assessed as trabecular number level in femoral metaphysis at 100 ug/kg, sc QD for 4 weeks by histomorphometry (2.99 +/- 0.80 /mm); type: functional; details: dose 100 µg/kg
[25] = Toxicity in C57BL6/J mouse model of OVX-induced bone loss assessed as effect on bone formation by measuring bone formation rate per trabecular bone surface level in femoral metaphysis at 100 ug/kg, sc QD for 4 weeks by histomorphometry ([…]); type: organism-based; details: in vivo, 0.1 mg/kg, 672 h, dose 100 µg/kg
[26] = Toxicity in C57BL6/J mouse model of OVX-induced bone loss assessed as effect on bone formation by measuring osteocalcin level at 100 ug/kg, sc QD for 4 weeks […]; type: organism-based; details: in vivo, 0.1 mg/kg, 672 h, dose 100 µg/kg
[27] = Toxicity in C57BL6/J mouse model of OVX-induced bone loss assessed as effect on bone formation by measuring mineralizing surface per trabecular bone surface level in femoral metaphysis at 100 ug/kg, sc QD for 4 weeks by histomorphometry (27.90 +/ 8.22 %); type: organism-based; details: in vivo, 0.1 mg/kg, 672 h, dose 100 µg/kg
[28] = Toxicity in C57BL6/J mouse model of OVX-induced bone loss assessed as effect on body weight at 100 ug/kg, sc QD for 4 weeks; type: organism-based; details: in vivo, 0.1 mg/kg, 672 h, dose 100 µg/kg

- inhibition [5]: inactive
- inhibition [2]: 67%
SMILES: O=S1(=O)N(c2ccccc2)C[C@H](O)[C@]12CCN(Cc1ccc(Cl)c(Cl)c1)C2 (racemic)
- inhibition [4]: Active
- Activity [6]: Toxic
- inhibition (Osteoclast [3]): Active

- inhibition [7]: Active
- inhibition [2]: inactive
- inhibition [8]: Active
- IC50 [9]: 24 µM
- inhibition [11]: inactive
SMILES: O=S1(=O)N(c2ccccc2)C[C@H](O)[C@]12CCN(Cc1cccc(Cl)c1)C2 (racemic)
- inhibition (Osteoclast [10]): Active
- inhibition (Osteoclast [3]): Active

- inhibition [2]: inactive
SMILES: COc1ccc(CN2CC[C@@]3(C2)[C@@H](O)CN(c2ccccc2)S3(=O)=O)cc1F (racemic)
- inhibition (Osteoclast [3]): Active

- inhibition [2]: inactive
SMILES: O=S1(=O)N(c2ccccc2)C[C@H](O)[C@]12CCN(Cc1ccc3c(c1)CCC3)C2 (racemic)
- inhibition (Osteoclast [3]): Active

- inhibition [2]: inactive
SMILES: O=S1(=O)N(c2ccccc2)C[C@H](O)[C@]12CCN(Cc1ccccc1Cl)C2 (racemic)
- inhibition (Osteoclast [3]): Active

- inhibition [2]: inactive
SMILES: O=S1(=O)N(c2ccccc2)C[C@H](O)[C@]12CCN(Cc1cnc3ccccc3c1)C2 (racemic)
- inhibition (Osteoclast [3]): Active

The next lines start with the compound.

SMILES: COc1ccc(N2CCC3(CCN(Cc4cccc(Cl)c4)C3)C2=O)cc1C (stereo unspecified)
- Activity [1]: Toxic
- inhibition [2]: inactive
- inhibition (Osteoclast [3]): Active

SMILES: O=C1N(c2cccc(F)c2)CCC12CCN(Cc1cccc(Cl)c1)C2 (stereo unspecified)
- Activity [1]: Toxic
- inhibition [2]: inactive
- inhibition (Osteoclast [3]): Active

SMILES: NCCCC(O)(P(=O)(O)O)P(=O)(O)O
- inhibition [4]: Active

SMILES: Cn1cc(CN2CC[C@@]3(C2)[C@@H](O)CN(c2ccccc2)S3(=O)=O)c2ccccc21 (racemic)
- inhibition [2]: inactive
- inhibition (Osteoclast [3]): Active

SMILES: O.O=P(O)(O)C(O)(Cn1ccnc1)P(=O)(O)O [ZOLEDRONIC ACID]
- Activity (Mus musculus [12]): 73.18%
- Activity (Mus musculus [13]): 189.5 um
- Activity (Mus musculus [14]): 43.96%
- Activity [15]: 0.54 /millimeter
- Activity_index (Mus musculus [16]): 0.25
- Activity (Mus musculus [17]): -35.6 1/mm
- Activity [18]: 1.11 micrometer/day
- Activity [19]: 0.52%
- Activity_index (Mus musculus [20]): -1.36
- Activity (Mus musculus [21]): 132.16 um
- Activity (Mus musculus [22]): 44.8 µm
- Activity (Mus musculus [23]): 26.19%
- Activity (Mus musculus [24]): 5.92 /millimeter
- Activity [25]: 34.28 um3/um2/yr
- Activity [26]: 42.55%
- Activity [27]: 8.51%
- Activity [28]: Non-Toxic
